# Activity calls are given as the source filed them. No cut-off for these calls is given here.
# Experiments:
# NCI-H1703 [1] = test: Antiproliferative activity against human NCI-H1703 cells after 48 hrs by MTT assay; assay type: functional, cell-based; conditions: NCI-H1703, 48 h
# [2] = Half life of the compound in GSH-containing buffer; assay type: physicochemical
# Outline: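 Loss of the diazeniumdiolate chromophore followed by UV-visible spectrophotometry at 37 °C. Absorbance was tracked at each compound's λmax. kobs came from a first-order exponential fit and half-life was derived from it. Mean (SE).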
# [3] = Prodrug activation assessed as GSH-induced nitric oxide production per mol of the compound by chemiluminescence assay; assay type: physicochemical
# Outline: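 Phosphate buffer, pH 7.4, containing 4 mM GSH at 37 °C was sparged with inert gas until the detector response was steady. The prodrug was then injected and NO release followed over time. The release curve was integrated to give mol NO per mol compound, reported as mean (SE).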
# NCI-H1703 [4] = test: Metabolic stability in human NCI-H1703 cells assessed as formation of arylated GSH at 5 uM after 5 mins by LC/MS analysis; assay type: ADME, cell-based; conditions: nci-h1703, 5 min
# Outline: (§1)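 H1703 cells plated in flasks and incubated overnight at 37 °C, then treated with 5 μM compound for 5, 30 or 60 min. Cells lysed by scraping in 10 mM HCl with freeze-thaw cycles, then deproteinized with 5-sulfosalicylic acid and centrifuged. Supernatant analyzed by LC/MS with positive APCI on a C18 column using a water/acetonitrile/0.1% formic acid gradient. Extracted ion chromatograms tracked parent and arylated GSH.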
# NCI-H1703 [5] = test: Metabolic stability in human NCI-H1703 cells assessed as formation of arylated GSH at 5 uM after 30 mins by LC/MS analysis; assay type: ADME, cell-based; conditions: nci-h1703, 0.5 h; outline: as §1
# NCI-H1703 [6] = test: Metabolic stability in human NCI-H1703 cells assessed as formation of arylated GSH at 5 uM after 60 mins by LC/MS analysis; assay type: ADME, cell-based; conditions: nci-h1703, 1 h; outline: as §1
# NCI-H1703 [7] = test: Antitumor activity against human NCI-H1703 cells xenografted in athymic NCr-nu/nu mouse at 20 umol/kg, ip 5 times a week for 4-weeks relative to control; assay type: functional, organism-based
# Outline: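 H1703 cells implanted in the flank of 7-week-old female athymic NCr-nu/nu mice. Dosing started once tumors reached 2 × 2 × 2 mm3 (typically four weeks). Compound was given as Pluronic P123 micelles at 20 μmol/kg ip, five times a week for four weeks. Vehicle controls received 2.25% Pluronic P123 in PBS. Tumors measured by caliper and body weights tracked. Welch-corrected t-test.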
# H1703 [8] = test: Induction of SAPK/JNK phosphorylation in human H1703 cells at 1 uM after 4 hrs by Western blotting analysis; assay type: cell-based
# Outline: (§2)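 H1703 lung adenocarcinoma cells exposed to 1 μM compound for 4 h. Western blots probed for phospho-SAPK/JNK, phospho-c-jun, ATF3, PARP (full-length and 89-kDa cleaved fragment) and cleaved effector caspases 3 and 7.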
# H1703 [9] = test: Induction of SAPK/JNK-mediated c-jun phosphorylation in human H1703 cells at 1 uM after 4 hrs by Western blotting analysis; assay type: cell-based; outline: as §2
# [10] = Induction of SAPK/JNK-mediated ATF3 upregulation in human H1703 cells at 1 uM after 4 hrs by Western blotting analysis; assay type: cell-based; outline: as §2
# NCI-H1703 [11] = test: Induction of apoptosis in human NCI-H1703 cells assessed as PARP cleavage at 1 uM after 4 hrs by Western blotting analysis; assay type: functional, cell-based; outline: as §2
# NCI-H1703 [12] = test: Induction of apoptosis in human NCI-H1703 cells assessed as cleaved of caspase 3 level at 1 uM after 4 hrs by Western blotting analysis; assay type: functional, cell-based; outline: as §2
# NCI-H1703 [13] = test: Induction of apoptosis in human NCI-H1703 cells assessed as cleaved of caspase 7 level at 1 uM after 4 hrs by Western blotting analysis; assay type: functional, cell-based; outline: as §2
SMILES,IC50 (NCI-H1703 [1]) [nM],t1/2 [2] [min],NO yield [3] [mol/mol],also measured
CCOC(=O)N1CCN(/[N+]([O-])=N/Oc2ccc([N+](=O)[O-])cc2C#N)CC1,550,33.6,2.04,Stability (NCI-H1703 [4]): Stable; Stability (NCI-H1703 [5]): Stable; Stability (NCI-H1703 [6]): Unstable; Activity (NCI-H1703 [7]): Active; Activity (H1703 [8]): Active; Activity (H1703 [9]): Active; Activity [10]: Active; Activity (NCI-H1703 [11]): Active; Activity (NCI-H1703 [12]): Active; Activity (NCI-H1703 [13]): Active
CCOC(=O)N1CCCN(/[N+]([O-])=N/Oc2ccc([N+](=O)[O-])cc2[N+](=O)[O-])CC1,,,2,
CCOC(=O)N1CCN(/[N+]([O-])=N/Oc2ccc(C#N)cc2[N+](=O)[O-])CC1,730,22.1,2.02,
CCOC(=O)N1CCN(/[N+]([O-])=N/Oc2ccc([N+](=O)[O-])cc2[N+](=O)[O-])CC1,1080,,1.96,

# Second part, led by results:
IC50 (NCI-H1703 [1]) [nM],t1/2 [2] [min],NO yield [3] [mol/mol],SMILES,also measured
680,42.6,1.96,CCOC(=O)N1CCCN(/[N+]([O-])=N/Oc2ccc(C#N)cc2[N+](=O)[O-])CC1,
> 20000,918,,CCOC(=O)N1CCN(/[N+]([O-])=N/Oc2ccc(C#N)cc2C#N)CC1,
2620,66,2.01,CCOC(=O)N1CCCN(/[N+]([O-])=N/Oc2ccc([N+](=O)[O-])cc2C#N)CC1,

# — ChEMBL document CHEMBL2021824, “Structural modifications modulate stability of glutathione-activated arylated diazeniumdiolate prodrugs” (Bioorg Med Chem, 2012)
